pIC50: −log10 of the molar value. The source made the active and inactive calls. The calls are words filed in the database; no cut-off is given here.
What was measured:
[1] = Half life in Sprague-Dawley rat at 50 mg/kg, po measured upto 24 hrs by HPLC/UV analysis; type: ADME, organism-based; conditions: in vivo
How it was run: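 Female Sprague Dawley rats, 8 weeks old, catheterized. Oral suspension in 0.5 % carboxymethyl cellulose at 50 mg/kg, n=3. Bioavailability taken against 3 mg/kg iv. Plasma sampled 5 min–24 h. Cmax and AUC(0–∞) dose-normalized.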

[2] = target: Mast/stem cell growth factor receptor Kit (Homo sapiens, UniProt P10721, K642E); test: Inhibition of KIT K642E mutant (unknown origin) autophosphorylation expressed in human GIST882 cells by ELISA-based assay; type: cell-based
How it was run: (§1)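 Cells were stimulated with the respective ligand. Receptor tyrosine kinase autophosphorylation in the presence of compound was quantified by ELISA.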

[3] = Dose normalized AUC(0 to infinity) in OFA rat at 25 mg/kg, po measured upto 24 hrs by HPLC/UV analysis; type: ADME, organism-based; conditions: in vivo
How it was run: (§2)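 Female OFA rats, femoral artery/vein catheterized and recovered 96 h. Oral gavage of a micronized suspension in 0.5 % carboxymethyl cellulose at 25 or 3 mg/kg. Bioavailability taken against femoral-vein iv dosing. Plasma sampled 5 min–24 h (9 time points).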

[4] = Half life in OFA rat at 25 mg/kg, po measured upto 24 hrs by HPLC/UV analysis; type: ADME, organism-based; conditions: in vivo; how it was run: as §2
[5] = Volume of distribution at steady state in OFA rat at 2.5 mg/kg, iv measured upto 24 hrs by HPLC/UV analysis; type: ADME, organism-based; conditions: in vivo, read-out: Vdss
How it was run: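 Female OFA rats with femoral artery and vein catheters, 96 h recovery. IV into femoral vein: 2.5 mg/kg in ethanol/dimethylisosorbide/PEG400/D5W (10/15/35/40) or 1 mg/kg in NMP/PEG200 (30:70). Plasma sampled at 5, 15, 30 min, 1, 2, 4, 6, 8, 24 h; drug measured by HPLC (UV or MS-MS stated); parameters dose normalized, n=2-4.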

[6] = target: Platelet-derived growth factor receptor beta (Homo sapiens, UniProt P09619); test: Inhibition of PDGFR (unknown origin) autophosphorylation expressed in mouse BALB/3T3 clone A31 cells by ELISA-based assay; type: cell-based; how it was run: as §1
[7] = target: T1, Proto-oncogene tyrosine-protein kinase receptor Ret (Homo sapiens, UniProt P07949); test: Inhibition of human recombinant GST-fused RET expressed in baculovirus expression system using poly-Glu-Tyr (4:1) as substrate measured after 10 mins in presence of gamma-[33P]-ATP by scintillation counting analysis
How it was run: (§3)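 GST-fused kinase domains were expressed in baculovirus and purified on glutathione-Sepharose. 10 min at ambient temperature, stopped with EDTA. Filter binding and scintillation counting. IC50 by linear regression of percent inhibition.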

[8] = target: T2, Vascular endothelial growth factor receptor 2 (Homo sapiens, UniProt P35968); test: Inhibition of human recombinant GST-fused VEGFR2 kinase domain transphosphorylation expressed in baculovirus expression system using poly-Glu-Tyr (4:1) as substrate measured after 10 mins in presence of gamma-[33P]-ATP by scintillation counting analysis
[9] = tested on: B16-BL6; test: Antitumor activity against mouse B16-BL6 cells implanted in C57BL/6jNpa mouse assessed as reduction in TIE-2 levels metastases lysate of at 3 mg/kg, po qd administered started on day 7 post implantation measured after 21 days by ELISA analysis; type: functional, organism-based; conditions: time 7-21 day
How it was run: (§4)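 Female C57BL/6JNpa mice, 50000 B16/BL6 cells intradermally in both ear pinnae; primary tumor area (mm²) imaged days 7, 14, 21; randomized day 7 into groups of 5-6, oral dosing in PEG200 or PEG300 vehicle daily (or every 2 days) for 14 days; day 21 cervical lymph nodes weighed, metastasis lysates assayed for TIE-2 by ELISA; T/C ratios.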

[10] = Dose normalized Cmax in OFA rat at 25 mg/kg, po measured upto 24 hrs by HPLC/UV analysis; type: ADME, organism-based; conditions: in vivo; how it was run: as §2
[11] = target: T1, Proto-oncogene tyrosine-protein kinase receptor Ret; test: Inhibition of RET (unknown origin) autophosphorylation expressed in mouse NIH3T3 cells by ELISA-based assay; type: cell-based; how it was run: as §1
[12] = target: Bcr/Abl fusion protein (Homo sapiens, UniProt P00519); test: Inhibition of BCR-ABL (unknown origin) autophosphorylation expressed in mouse 32D cells by ELISA-based assay; type: cell-based; how it was run: as §1
[13] = target: Angiopoietin-1 receptor (Homo sapiens) (UniProt Q02763); test: Inhibition of human recombinant GST-fused TIE2 expressed in baculovirus expression system using poly-Glu-Tyr (4:1) as substrate measured after 10 mins in presence of gamma-[33P]-ATP by scintillation counting analysis; how it was run: as §3
[14] = target: Tyrosine-protein kinase ABL1 (Homo sapiens) (UniProt P00519); test: Inhibition of human recombinant GST-fused ABL expressed in baculovirus expression system using poly-Glu-Tyr (4:1) as substrate measured after 10 mins in presence of gamma-[33P]-ATP by scintillation counting analysis; how it was run: as §3
[15] = target: T2, Vascular endothelial growth factor receptor 2; test: Inhibition of VEGF-induced human VEGFR2 autophosphorylation transfected in CHO cells measured after 2 hrs by chemiluminescence assay; type: cell-based
[16] = target: Epidermal growth factor receptor (Homo sapiens, UniProt P00533); test: Inhibition of EGFR (unknown origin) autophosphorylation expressed in human A-431 cells by ELISA-based assay; type: cell-based; how it was run: as §1
[17] = target: Insulin-like growth factor 1 receptor (Homo sapiens, UniProt P08069); test: Inhibition of IGF1R (unknown origin) autophosphorylation expressed in […] by ELISA-based assay; type: cell-based; how it was run: as §1
[18] = target: T2, Vascular endothelial growth factor receptor 2; test: Inhibition of VEGF-induced human VEGFR2 autophosphorylation expressed in HUVEC cells measured after 2 hrs by chemiluminescence assay; type: cell-based
[19] = tested on: B16-BL6; test: Antitumor activity against mouse B16-BL6 cells implanted in C57BL/6jNpa mouse assessed as primary tumor growth inhibition by measuring T/C ratio at 1 mg/kg, po qd administered every 2 days started on day 7 post implantation measured after 21 days; type: functional; conditions: time 7-21 day; how it was run: as §4
[20] = Antitumor activity against rat BN472 cell implanted in Brown-Norway rat assessed as T/C ratio at 1 mg/kg, po qd measured upto 14 days; type: functional; conditions: time <= 14 day
How it was run: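 Female Brown-Norway rats (160-180 g) given 3 mm³ BN472 tumor fragments in mammary fat pads; at about 200 mm², randomized into groups of 7-8 and dosed orally with compound or PEG300 vehicle over 14 days; tumor growth followed, T/C computed; significance by 2-way RM-ANOVA.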

[21] = tested on: Mus musculus; test: Protection against VEGF-induced vessel extravasation in FVB mouse at 3 mg/kg pre-administrated for 2 to 48 hrs followed by evans-blue administration for 30 mins and measured 30 mins after dog VEGF164 addition; type: functional, organism-based; conditions: time 3-49 hrs
How it was run: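 Female FVB mice (18–20 g), 3–4 per group. Oral 3 mg/kg at 48, 24 or 8 h before sacrifice. Evans blue 0.5 % (200 µl) given i.v. in the tail vein. 30 min later, 2 µL dog VEGF164 (10 ng/µL) injected intradermally into the ear pinna. Dye extravasation quantified by a computer-assisted system.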

[22] = tested on: B16-BL6; test: Antitumor activity against mouse B16-BL6 cells implanted in C57BL/6jNpa mouse assessed as primary tumor growth inhibition by measuring T/C ratio at 3 mg/kg, po qd administered once every 2 days started on day 7 post implantation measured after 21 days; type: functional; conditions: time 7-21 day; how it was run: as §4
[23] = Dose normalized Cmax in OFA rat at 3 mg/kg, po measured upto 24 hrs by HPLC/UV analysis; type: ADME, organism-based; conditions: in vivo; how it was run: as §2

half-life [1] [h] | pIC50 [2] | pIC50 [6] | inhibition [7] | pIC50 [8] | pIC50 [11] | pIC50 [12] | inhibition [13] | pIC50 [15] | pIC50 [16] | pIC50 [17] | pIC50 [18] | SMILES | Activity [9] | Activity [21] | also measured
10.1 | – | – | – | – | – | – | – | – | – | – | – | Nc1cc(Oc2ccc3c(C(=O)Nc4cccc(C(F)(F)F)c4)cccc3c2)ncn1 | – | – | –
– | 7.52 | 7.52 | Active | 8.05 | 7.52 | < 6.30 | Active | 8.38 | < 6.30 | < 6.30 | 8.54 | Nc1nccc(Oc2ccc3c(C(=O)Nc4cccc(C(F)(F)F)c4)cccc3c2)n1 | Active | – | AUC/dose [3]: 1.22 µmol·h/L; half-life [4]: 2 h; Vd [5]: 1.3 L/kg; Cmax/dose [10]: 280 nM; inhibition [14]: Active
4.5 | – | – | – | – | – | – | – | – | – | – | – | Nc1nccc(Oc2ccc3c(C(=O)Nc4ccc(F)c(C(F)(F)F)c4)cccc3c2)n1 | Active | Active | T/C [19]: 0.6; T/C [20]: 0.028; T/C [22]: 0.39
– | 7.52 | 7.52 | Active | 8.57 | 7.52 | < 6.30 | Active | 8.34 | < 6.30 | < 6.30 | 8.52 | O=C(Nc1cccc(C(F)(F)F)c1)c1cccc2cc(Oc3cc(CO)ncn3)ccc12 [BFH-772] | – | Active | Cmax/dose [23]: 1570 nM

From ChEMBL document CHEMBL5252510, “A Novel Potent Oral Series of VEGFR2 Inhibitors Abrogate Tumor Growth by Inhibiting Angiogenesis” (J Med Chem, 2016)
